In article PMC6039199 (Clinical and Translational Science, 2018):
Values joined by “and” are separate entries in the source; they are usually repeats but may differ in a detail not shown here. Equal values may be shown once. “Also recorded” adds a separate entry of the source. Read-outs that look alike come from different tables or passages of the source. Marks after values point to notes of the source that are not given here.

Columns and labels:
[1] = type: in vivo, human; details: for AUCinf(dn), adjusted least squares geometric mean: N = 8, mixed-effects model; for t1/2 / half-life: arithmetic mean ± SD
How it was run: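 In period 1, after an overnight fast of at least 8 h, subjects received 15 mg oral unlabeled drug. A 100 μg 14C i.v. microdose (~400 nCi) was infused over ~5 min, ending 1 h post oral dose. Plasma 14C drug was measured by HPLC-AMS and unlabeled drug by HPLC-MS/MS (LLOQ 0.5 ng/mL). Noncompartmental AUClast used linear-log trapezoids and AUCinf = AUClast + Clast*/kel, normalized to the actual dose. F = ratio of adjusted geometric means, from a mixed-effects model on ln AUCinf with 90% CI.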

[2] = type: in vivo, human; details: for 14C_Total(dn) (14C_Total in dpm/radioactivity dose in dpm), geometric mean: N = 6; for 14C-Total urinary excretion: mean (%CV)
How it was run: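 Period 1 was the i.v. 14C microdose. In period 2, after at least 11 days washout and a fast of at least 8 h, subjects took 15 mg oral unlabeled drug (three 5-mg tablets), then a 100 μg oral 14C solution (~400 nCi) with ~240 mL water. Urine 0–96 h was assayed for 14C by AMS, summed as concentration × volume, then normalized to the administered dpm. That dose came from LSC of the solution and syringe weight. Fa = oral/i.v. geometric mean ratio, plus a mixed-effects model using all data.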

[3] = Safety and tolerability assessments in the microtracer study; type: in vivo, human; details: for Adverse events: N = 8
How it was run: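 Eight healthy adult men, fasted at least 8 h overnight, received the test compound orally plus an i.v. 14C microtracer (period 1), then oral unlabeled drug plus oral 14C microtracer (period 2). Monitoring covered adverse events, vital signs, ECGs and laboratory tests from screening through the study. A telephone follow-up for adverse events was made 14 ± 3 days after the last dose.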

[4] = dose range of 0.5–300 mg, fasting state; cited from earlier work
[5] = cited from earlier work
[6] = rats; cited from earlier work
[7] = dogs; cited from earlier work
Caco‐2 cells = details: cited from earlier work
[8] = ref data on file; cited from earlier work
[9] = 100 μg i.v. 14C, geometric mean (geometric %CV)
[10] = 15 mg oral unlabeled, dose-normalized to 1 mg, geometric mean (geometric %CV)

Compound: ^14C‐ertugliflozin
- AUCinf(dn), adjusted least squares geometric mean ([1]; 100 μg i.v. 14C (Reference)): 88.96 ng·h/mL/mg
- AUCinf ([1]; 100 μg i.v. 14C microdose, period 1, N = 8, geometric mean (geometric %CV)): 8.477 (15) ng·h/mL
- Time quantifiable in plasma postdose ([1]; 100 μg i.v. 14C microdose, HPLC-AMS, LLOQ 20.4 pg/mL): ~24 h
- Tmax ([1]; 100 μg i.v. 14C, 5-min infusion, relative to infusion start, median (range)): 0.083 (0.083–0.100) h
- t1/2 ([1]; 100 μg i.v. 14C): 8.098 ± 2.248 h
- Cmax(dn) ([1]; 100 μg i.v. 14C, dose-normalized to 1 mg, geometric mean (geometric %CV)): 89.34 ^b (32) ng/mL/mg
- AUClast [1, 9]: 7.859 (14) ng·h/mL
- CL [1, 9]: 187.2 (15) mL/min
- Cmax [1, 9]: 8.514 (32) ng/mL
- Vss [1, 9]: 85.53 (15) L
- 14C_Total(dn) (14C_Total in dpm/radioactivity dose in dpm), geometric mean ([2]; i.v. 100 μg 14C (Reference, period 1), urine): 0.390
- 14C-Total urinary excretion ([2]; i.v. 100 μg 14C, period 1, N = 6): 319,000 (19) dpm and 319,000 dpm
- Total 14C in urine as percent of administered dose (% 14C_Total) ([2]; i.v. administration): 39%
- 14C-Total urinary excretion ([2]; oral 100 μg 14C, period 2, N = 8): 320,400 (10) dpm and 320,400 dpm
- Total 14C in urine as percent of administered dose (% 14C_Total) ([2]; oral administration): 44%

Compound: CCOc1ccc(Cc2cc([C@]34OC[C@](CO)(O3)[C@@H](O)[C@H](O)[C@H]4O)ccc2Cl)cc1 [ertugliflozin]
- AUCinf(dn), adjusted least squares geometric mean ([1]; 15 mg oral unlabeled (Test)): 93.16 ng·h/mL/mg
- Time quantifiable in plasma postdose ([1]; 15 mg oral unlabeled, HPLC-MS/MS, LLOQ 0.5 ng/mL): 72 h
- t1/2 ([1]; 15 mg oral unlabeled, listed as Unlabeled ertugliflozin): 14.04 ± 2.17 h
- AUCinf(dn) [1, 10]: 93.16 (13) ng·h/mL/mg
- Cmax(dn) [1, 10]: 17.09 (14) ng/mL/mg
- CL/F ([1]; 15 mg oral unlabeled, geometric mean (geometric %CV)): 178.7 mL/min
- Permeability classification ([1]; based on F and Fa ∼100%): highly permeable
- Vd ([1]; human, plasma, iv, 100 ug): 85.5 L
- clearance ([1]; human, plasma, iv, 100 ug): 187 mL/min
- half-life ([1]; human, plasma, iv, 100 ug, t1/2, 100 μg i.v. 14C): 8.1 h
- AUC(0-inf) ([1]; human, plasma, po, 15 mg): 1400 ng·h/mL
- AUC(0-t) ([1]; human, plasma, po, 15 mg): 1380 ng·h/mL
- Cmax ([1]; human, plasma, po, 15 mg): 256 ng/mL
- Vd/F ([1]; human, plasma, po, 15 mg): 215 L
- half-life ([1]; human, plasma, po, 15 mg, t1/2, 15 mg oral unlabeled): 14 h
- Absolute oral bioavailability F: Ratio (Test/Reference) of adjusted means ([1]; oral 15 mg vs i.v. 14C 100 μg, fasted, N = 8): 105% and 104.73%
- Fraction absorbed Fa: geometric mean ratio (90% CI), mixed-effects model ([2]; all available data (N = 8 oral; N = 6 i.v.)): 110%
- Oral absorption ([2]; fasted conditions): complete; also recorded: completely absorbed
- 14C_Total(dn) (14C_Total in dpm/radioactivity dose in dpm), geometric mean ([2]; oral (Test, period 2), urine 0–96 h): 0.432
- Fraction absorbed Fa: ratio (Test/Reference) of geometric means ([2]; six subjects with complete urine data for both treatments, fasted): 111% and 110.71%
- Tolerability ([3]; following i.v. and oral administration, healthy men): well tolerated
- Adverse events ([3]; period 1 (i.v. administration)): Three subjects experienced three AEs (back pain and two episodes of headache)
- Adverse events ([3]; period 2 (oral administration)): one subject experienced one AE (nasal congestion)
- Dose proportionality in exposure (AUC and Cmax) [4]: dose proportionality in exposure
- Principal biotransformation pathway ([5]; humans): glucuronidation
- Renal excretion of unchanged ertugliflozin ([5]; single 25-mg oral 14C dose, healthy male subjects): 1.5%
- Human fraction of dose absorbed (Fa) from mean urinary 14C recovery ([5]; single 25-mg oral 14C dose): at least 50%
- Estimated Fa [6]: ~75%
- Estimated Fa [7]: ~100%
- BA/AB ratio (Caco‐2 cells; Caco-2): 2.1
- Permeability coefficient (Caco‐2 cells; apical (A) to basolateral (B) direction): 4.1 ×10⁻⁶ cm/s
- Solubility classification [8]: highly soluble
- Solubility of 15 mg in 250 mL aqueous media [8]: completely soluble
